According to publication PMC11617404 (iScience, 2024):
Values belong to the compound of their own block, whether it stands above or below them.

Columns and labels:
[1] = system: HepG2 cells; test: ECAR and OCR during glycolytic stress test; format: cell-based, human; details: 1 h glucose starvation, 10 mM glucose, 10 μM oligomycin, 100 mM 2-DG
Procedure, shortened: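 HepG2 cells in Seahorse plates were transfected the next day with the sensor or its null variant. At 24 h they were glucose-starved for 1 h in XF DMEM (pH 7.4, 2 mM glutamine, no glucose, no phenol red) in a CO2-depleted incubator, and the medium was renewed. Additions: 10 mM glucose, 10 μM oligomycin, then 100 mM 2-DG in two 50 mM steps. OCR (pmol O2/min) was normalized to cell number by BCA protein assay; n = 3.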

[2] = molecular target: T1, HYlight (Bacillus subtilis, UniProt O32253); test: Titration of purified HYlight with oligomycin or 2-DG; format: binding; details: increasing concentrations, Figure S1E
T1 sequence (O32253 96-340, other chains not shown): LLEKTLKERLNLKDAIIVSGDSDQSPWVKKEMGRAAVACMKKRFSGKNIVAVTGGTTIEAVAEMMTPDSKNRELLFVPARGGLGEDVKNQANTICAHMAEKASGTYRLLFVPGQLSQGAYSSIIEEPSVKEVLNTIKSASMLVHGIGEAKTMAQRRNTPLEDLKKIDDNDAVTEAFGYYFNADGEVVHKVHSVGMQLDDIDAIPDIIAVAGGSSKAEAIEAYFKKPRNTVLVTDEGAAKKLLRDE

[3] = system: HepG2 cells; test: Gluconeogenesis induction with FBP1 or PFK inhibition, HYlight imaging; format: cell-based, human
Procedure, shortened: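 HepG2 cells were kept in DMEM Glutamax with 25 mM lactate and 0.65 mM pyruvate. After transfection, 50 μM dexamethasone and 100 nM glucagon were added; normal medium served as comparison. The PFK inhibitor (20 μM) was given 24 h before the assay, and the FBP1 inhibitor (20 μM) acutely. After 1 h glucose starvation, cells were imaged with dexamethasone and glucagon (60 min each), FBP1 inhibitor (30 min), then 15 mM glucose (25 min). Read-out was 488/405 nm ratio; n ≥ 3, 50 cells each.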

[4] = molecular target: T1, HYlight; test: Titration of purified recombinant HYlight, excitation ratio F500/F400; format: binding; details: for maximum fluorescence ratio: purified HYlight, titration from low μM to mM range, Figure 5C; for average fluorescence ratio: 1 μM FBP, Figure 6D; for maximum ratiometric value (fluorescence ratio): Figure 6A; for fluorescence ratio (maximum): Figure 7A
Procedure, shortened: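 Purified sensor (200 nM) was scanned at excitation 350–520 nm, emission 560 nm, 25°C, with ratio F500/F400. For ionic strength, protein in TBS (0 mM NaCl, 50 mM Tris-HCl pH 7.6) was titrated with FBP and NaCl 0–150 mM. The buffer series compared 25 mM MES/CHES/HEPES, PBS and Britton-Robinson pH 8, pH-adjusted with NaOH; n = 3.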

[5] = molecular target: T1, HYlight; test: Dihydroxyacetone phosphate competition assay on purified HYlight; format: binding; details: purified HYlight in the presence of 100 μM FBP, Figure 5D
Procedure, shortened: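 Protein was IPTG-induced (0.5 mM, overnight, 30°C), purified by Ni2+ affinity and size exclusion, and used at 200 nM. DHAP was titrated with or without 100 μM FBP, and with or without cytosolic ionic strength (140 mM K+, 12 mM Na+) plus a metabolic mix. Excitation was scanned 350–520 nm with emission at 560 nm, 25°C. Ratio R = F500/F400, ΔR/R0 = (Rt−Rt=0)/Rt=0; n = 3.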

[6] = system: primary mouse hepatocytes; test: Hypoxia induction assay; format: cell-based; details: 1 mM overnight, 1 h starvation
Procedure, shortened: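 Transfected primary mouse hepatocytes received 1 mM DMOG 24 h before and during the assay, with DMSO as blank. After 1 h glucose starvation they were given 20 mM glucose (35 min), a further 20 mM glucose (10 min), then 100 mM 2-DG (10 min), with the 488/405 nm ratio recorded.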

[7] = system: HepG2 cells; test: Hypoxia induction assay; format: cell-based, human; details: 1 mM overnight, 1 h starvation
Procedure, shortened: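 Transfected HepG2 cells received 1 mM DMOG 24 h before the assay, kept throughout, with DMSO as blank. After 1 h glucose starvation, cells were imaged for 30 min after 10 mM glucose, following the 488/405 nm ratio. n ≥ 5, 50 cells per replicate.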

[8] = system: aldolase; details: cited from earlier work
[9] = molecular target: T1, HYlight; test: Metal binding assay on purified HYlight; details: 150 mM NaCl or KCl, 0.1 mM EDTA
[10] = molecular target: T1, HYlight; details: cited from earlier work
[11] = molecular target: T1, HYlight; test: Phosphate titration assay on purified HYlight; format: binding
Procedure, shortened: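 Purified sensor (200 nM) or null variant was tested in SEC buffer pH 8 with TBS or PBS. Separately, 200 mM Sorensen's phosphate pH 8 was titrated from the nM to mM range into sensor in 50 mM Tris pH 8, with or without 100 μM FBP, keeping conductivity constant. Excitation was scanned 350–520 nm, emission 560 nm, 25°C; read-out was the F500/F400 ratio change; n = 3.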

[12] = system: PFK-1; details: PFK-1 toward FBP; ref BRENDA:EC2.7.1.11; Zheng and Kemp[47]; cited from earlier work
[13] = system: HepG2 cells; test: FBP added to the media of non-permeabilized HepG2 cells expressing HYlight; format: cell-based, human; details: intact HepG2 cells, increasing FBP in the media, no saponin
[14] = system: FBPase-1; details: FBPase-1 for FBP, gluconeogenic conditions; cited from earlier work
[15] = FBP quantification with HYlight in primary mouse hepatocytes; format: cell-based
Procedure, shortened: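 Hepatocytes were transfected with HYlight plasmid 2 h after seeding; medium was replaced 12 h later. Cells were glucose-starved 1 h in glucose-free Seahorse XF DMEM (pH 7.4, 2 mM glutamine), then given 10 mM glucose. Confocal 488/405 ratios were normalized to post-2-DG values and read against an in vitro FBP curve (ΔR/R10) mimicking ionic strength and metabolic competition. n = 3, ≥50 cells each.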

[16] = system: HLE cells; test: Glycolytic stress test, HYlight confocal imaging in HLE cells; format: cell-based, human; details: after the addition of 10 mM glucose
Procedure, shortened: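 Transfected HLE cells were glucose-starved for 1 h in XF DMEM pH 7.4 (2 mM glutamine, no glucose) and imaged 10 min. They then received 10 mM glucose for 30 min, 2.5 μM oligomycin for 30 min and 50 mM 2-DG for 30 min. The 488/405 nm ratio was followed over time and min-max normalized.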

[17] = system: primary mouse hepatocytes; test: Glucose titration, HYlight confocal imaging in primary mouse hepatocytes; format: cell-based; details: 1 h glucose starvation, glucose 0–40 mM added every 10 min
Procedure, shortened: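 Hepatocytes were isolated by two-step collagenase perfusion via the vena cava and cultured in William's medium with 10% FBS and 10 mM HEPES. They were transfected 2 h after seeding, with medium changed at 12 h. After 1 h starvation in glucose-free XF DMEM pH 7.4, cells were imaged 10 min, given glucose in steps every 10 min to 40 mM, then 100 mM 2-DG. The 488/405 nm ratio was recorded; n = 3, ≥50 cells each.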

[18] = system: HepG2, HLE, and Huh6 cells; test: Glucose titration, HYlight confocal imaging in hepatoma cell lines; format: cell-based, human
Procedure, shortened: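 Hepatoma lines expressing codon-optimized cytosolic sensor (Lipofectamine, medium changed at 24 h) were glucose-starved for 1 h in XF DMEM pH 7.4 without glucose. They were imaged 10 min, then given increasing glucose every 10 min up to 40 mM, then 50 mM 2-DG. The 488/405 nm confocal ratio was min-max normalized, and the Hill coefficient was taken from ratio versus glucose; n = 3, ≥50 cells each.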

direct effect on ratiometric response of purified HYlight [2]: do not directly interact with HYlight
Compound: O=CC[C@@H](O)[C@H](O)[C@H](O)CO [2-DG, 2-deoxy-D-glucose]
change of oxygen consumption rate (OCR) [1]: increase in the OCR

Compound: O=C(/C=C/c1cccnc1)c1ccncc1 [3PO, (2E)-3-(3-Pyridinyl)-1-(4-pyridinyl)-2-propen-1-one]
decrease in FBP levels after glucose addition ([3]; 20 μM, 24 h treatment, gluconeogenic media): not observed | FBP levels (HYlight ratio) after glucose addition ([3]; 20 μM, 24 h treatment, normal media): significant decrease in the FBP levels

Compound: O=S(=O)(Nc1nc2cc(Cl)ccc2o1)c1cc(Cl)ccc1Cl [5-chloro-2-(N-(2,5-dichlorobenzenesulfonamide))-benzoxazole]
FBP level (HYlight ratio) after glucose addition ([3]; 20 μM inhibitor, gluconeogenic medium, 15 mM glucose): increase of FBP to levels comparable to those seen with standard media

maximum fluorescence ratio [4]: 0.75 | DHAP concentration at which significant competition was observed [5]: above 2.5 mM
Compound: O=C(CO)COP(=O)(O)O [DHAP, dihydroxyacetone phosphate]

Compound: COC(=O)CNC(=O)C(=O)OC [DMOG, dimethyloxalylglycine]
basal fluorescence (HYlight ratio) [6]: significant increase in basal fluorescence | response to glucose (HYlight ratio) [6]: diminished or absent response to glucose | basal fluorescence (HYlight ratio) [7]: significant increase in basal fluorescence | response to glucose (HYlight ratio) [7]: diminished or absent response to glucose

Compound: O=CC(O)COP(=O)(O)O (stereo not shown) [glyceraldehyde 3-phosphate]
turnover rate ([8]; aldolase toward glyceraldehyde 3-phosphate, ref BRENDA:EC4.1.2.13, Plater et al.[48]): 8.2 s⁻¹

Compound: CC[C@H]1/C=C/C=C/C[C@@H](C)[C@H](O)[C@@](C)(O)C(=O)[C@@H](C)[C@H](O)[C@@H](C)C(=O)[C@@H](C)[C@H](O)[C@@H](C)/C=C/C(=O)O[C@@H]2[C@H](C)[C@H](CC1)O[C@]1(CC[C@H](C)[C@H](C[C@@H](C)O)O1)[C@H]2C [oligomycin, Oligomycin A]
change of oxygen consumption rate (OCR) [1]: decrease in oxygen consumption | direct effect on ratiometric response of purified HYlight [2]: do not directly interact with HYlight

Compound: [K+] [K^+]
effect on response and apparent KD value of HYlight for FBP [9]: did not alter the response or the apparent KD value

Compound: O=P(O)(O)OC[C@H]1O[C@@](CO)(OP(=O)(O)O)[C@@H](O)[C@@H]1O [fructose 2,6-bisphosphate]
binding to HYlight [10]: can also bind

effect of phosphate titration on fluorescence response ([11]; in the presence of 100 μM FBP): decrease in fluorescence response
Compound: phosphate
effect of phosphate titration on 500/400 fluorescence ratio ([11]; in the absence of FBP): increase in the 500/400 fluorescence ratio

Compound: O=C(O)CN(CCN(CC(=O)O)CC(=O)O)CC(=O)O [EDTA, ethylenediaminetetraacetic acid]
effect on response and apparent KD value of HYlight for FBP [9]: did not alter the response or the apparent KD value

average fluorescence ratio ([4]; TBS with 0 mM NaCl): 1.87 | average fluorescence ratio ([4]; TBS with 150 mM NaCl): 0.94 | maximum ratiometric value (fluorescence ratio) ([4]; Britton-Robinson phosphate buffer): 1 | fluorescence ratio (maximum) ([4]; CIS (140 mM KCl and 12 mM NaCl)): 3.5 | fluorescence ratio (maximum) ([4]; CIS + metabolic mix solution): 3.5 | maximum ratiometric value (fluorescence ratio) ([4]; MES-CHES-HEPES buffer): ~3 | maximum ratiometric value (fluorescence ratio) ([4]; PBS): 2 | maximum fluorescence ratio [4]: 2 | fluorescence ratio (maximum) ([4]; working buffer, 125 mM NaCl): 2 | entry of FBP from the media into cells (HYlight ratio unchanged) [13]: could not cross the membrane | FBP concentration in primary mouse hepatocytes (HYlight) ([15]; after 10 mM glucose): 21 µM | FBP concentration in primary mouse hepatocytes (HYlight) ([15]; before glucose addition): 15 µM
Compound: O=C(COP(=O)(O)O)[C@@H](O)[C@H](O)[C@H](O)COP(=O)(O)O [FBP, fructose 1,6-bisphosphate]
turnover rate [12]: 111 s⁻¹ | specificity constant ([8]; aldolase for FBP): 4.7 mM⁻^1s⁻^1 | specificity constant [14]: 23 mM⁻^1s⁻^1

Compound: OC[C@H]1OC(O)[C@H](O)[C@@H](O)[C@@H]1O (stereo partly shown) [glucose]
time to maximum HYlight response [16]: 30 min | change of oxygen consumption rate (OCR) [1]: decrease in oxygen consumption | glucose concentration after which HYlight changes were detected [17]: 20 mM | glucose concentration needed for HYlight changes ([18]; 1 h glucose starvation, glucose 0–40 mM added every 10 min): 5 mM | hill coefficient of HYlight ratio against glucose concentration ([18]; HLE, HepG2, Huh6 cell lines and primary mouse hepatocytes, Figure 1C): approximately 1

Compound: [Na+] [Na^+]
effect on response and apparent KD value of HYlight for FBP [9]: did not alter the response or the apparent KD value
